Assay results as given in ChEMBL document CHEMBL4406821, “Novel dual inhibitors targeting CDK4 and VEGFR2 synergistically suppressed cancer progression and angiogenesis” (Eur J Med Chem, 2019).
The source made the active and inactive calls. No cut-off for these calls is given here.

Legend:
[1] = Toxicity in NOD/SCID BALB/c mouse xenografted with human SiHa cells assessed as toxic effects in heart at 40 mg/kg, po administered for 48 hrs by hematoxylin and eosin staining method; type: organism-based; details: in vivo
[2] = Half life in Sprague-Dawley rat at 10 mg/kg, po by HPLC-MS analysis; type: ADME, organism-based; details: in vivo
Procedure, shortened: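 Rats fitted with jugular vein catheters for serial blood sampling. Compound dissolved in saline with 5% (v/v) DMSO and given as a single 10 mg/kg dose iv or po after an overnight fast, n = 5 per group. Plasma isolated at once and measured by HPLC with tandem MS detection. Parameters derived by noncompartmental fitting.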

[3] = molecular target: Activin receptor type-1B (Homo sapiens) (UniProt P36896); test: Inhibition of recombinant human ALK4 (150 to end residues) at 1 uM using as casein substrate incubated for 40 mins in presence of [gamma-33P]-ATP by scintillation counting method relative to control
Procedure, shortened: (§1)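 Kinase panel profiling at 1 μM performed by Eurofins KinaseProfiler; percent inhibition reported as mean of two independent experiments.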

[4] = molecular target: Bone morphogenetic protein receptor type-2 (Homo sapiens) (UniProt Q13873); test: Inhibition of recombinant human BMPR2 (172 to 734 residues) at 1 uM using myelin ba as substrate incubated for 120 mins in presence of [gamma-33P]-ATP by scintillation counting method relative to control; procedure, shortened: as §1
[5] = molecular target: Tyrosine-protein kinase Fes/Fps (Homo sapiens) (UniProt P07332); test: Inhibition of recombinant human FES (2 to end residues) at 1 uM using poly(Glu, Tyr) 4:1 as substrate incubated for 40 mins in presence of [gamma-33P]-ATP by scintillation counting method relative to control
[6] = tested on: Fibroblast growth factor receptor 2 (Homo sapiens), P21802 [N549H]; test: Inhibition of recombinant human FGFR2 N549H mutant (456 to 770 residues) at 1 uM using GGEEEEYFELVKKKK as substrate incubated for 40 mins in presence of [gamma-33P]-ATP by scintillation counting method relative to control
[7] = molecular target: Vascular endothelial growth factor receptor 2 (Homo sapiens, UniProt P35968); test: Inhibition of recombinant human KDR (790 to end residues) at 1 uM using myelin basic protein as substrate incubated for 40 mins in presence of [gamma-33P]-ATP by scintillation counting method relative to control
[8] = molecular target: Serine/threonine-protein kinase MARK1 (Homo sapiens) (UniProt Q9P0L2); test: Inhibition of recombinant human MARK1 (2 to end residues) at 1 uM using KKKVSRSGLYRSPSMPENLNRPR as substrate incubated for 40 mins in presence of [gamma-33P]-ATP by scintillation counting method relative to control
[9] = molecular target: Mitogen-activated protein kinase kinase kinase 3 (Homo sapiens) (UniProt Q99759); test: Inhibition of recombinant human full length MEKK3 at 1 uM using myelin basic protein as substrate incubated for 40 mins in presence of [gamma-33P]-ATP by scintillation counting method relative to control
[10] = molecular target: Dual specificity mitogen-activated protein kinase kinase 3 (Homo sapiens) (UniProt P46734); test: Inhibition of recombinant human MKK3 at 1 uM incubated for 40 mins in presence of [gamma-33P]-ATP by scintillation counting method relative to control
[11] = molecular target: Dual specificity mitogen-activated protein kinase kinase 7 (Homo sapiens) (UniProt O14733); test: Inhibition of recombinant human MKK7beta (2 to end residues) at 1 uM using unactive JNK1a1 as substrate incubated for 40 mins in presence of [gamma-33P]-ATP by scintillation counting method relative to control
[12] = molecular target: Serine-protein kinase ATM (Homo sapiens) (UniProt Q13315); test: Inhibition of recombinant human full length ATM at 1 uM using GST-cMyc-p53 as substrate incubated for 40 mins in presence of [gamma-33P]-ATP by scintillation counting method relative to control
[13] = molecular target: MAP kinase-interacting serine/threonine-protein kinase 2 (Homo sapiens) (UniProt Q9HBH9); test: Inhibition of recombinant human full length MNK2 at 1 uM using myelin basic protein as substrate incubated for 40 mins in presence of [gamma-33P]-ATP by scintillation counting method relative to control
[14] = molecular target: Tyrosine-protein kinase Tec (Homo sapiens) (UniProt P42680); test: Inhibition of activated recombinant human TEC (174 to end residues) at 1 uM using EFPIYDFLPAKKK as substrate incubated for 40 mins in presence of [gamma-33P]-ATP by scintillation counting method relative to control
[15] = molecular target: Serine/threonine-protein kinase WNK1 (Homo sapiens) (UniProt Q9H4A3); test: Inhibition of recombinant human WNK1 (1 to 491 residues) at 1 uM using myelin basic protein as substrate incubated for 40 mins in presence of [gamma-33P]-ATP by scintillation counting method relative to control
Procedure, shortened: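 Tested at a single 1 uM in an outsourced commercial kinase-profiling panel, read as percent inhibition. Each value is the mean of two independent experiments.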

CDK2/Cyclin A2 = CDK2/Cyclin A2 (Homo sapiens, UniProt P24941); test: Inhibition of recombinant human full length CDK2/CyclinA using as histone H1 substrate incubated for 40 mins in presence of [gamma-33P]-ATP by scintillation counting method; type: protein-complex assay
[16] = Toxicity in NOD/SCID BALB/c mouse xenografted with human SiHa cells assessed as effect on blood parameter by measuring RDW at 40 mg/kg, po administered once two days for 4 times by hematology analyzer; type: organism-based; details: in vivo
[17] = Toxicity in BALB/c mouse assessed as effect on blood parameter by measuring MCH at 40 mg/kg, po administered once two days for 4 times by hematology analyzer; details: in vivo
[18] = Toxicity in BALB/c mouse assessed as effect on blood parameter by measuring lymphocytes content at 40 mg/kg, po administered once two days for 4 times by hematology analyzer; details: in vivo
T47D = test: Induction of cell cycle arrest in human T47D cells assessed as accumulation in G2/M phase at 40 nM incubated for 36 hrs by propidium iodide staining based flow cytometry; type: functional
Procedure, shortened: (§2)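 Cells were treated with graded concentrations for 36 h, then fixed overnight in 70% ice-cold ethanol at 4°C and resuspended in PBS. Staining used 50 µg/ml PI plus 5 µg/ml RNase at 37°C for 30 min. DNA content was analysed by FACS to give G0/G1, S and G2/M fractions.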

HeLa = test: Induction of cell cycle arrest in human HeLa cells assessed as accumulation in G2/M phase at 80 nM incubated for 36 hrs by propidium iodide staining based flow cytometry; type: functional; procedure, shortened: as §2
MDA-MB-231 = test: Inhibition of colony formation in human MDA-MB-231 cells at 40 nM incubated for 5 days by crystal violet staining based light microscopy; type: functional, cell-based
Procedure, shortened: (§3)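 4 × 10^3 cells per well were cultured with graded concentrations for 5 days. Cells were then fixed with 20% methanol, stained with 0.5% crystal violet and photographed by light microscopy.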

SiHa = test: Inhibition of colony formation in human SiHa cells at 80 nM incubated for 5 days by crystal violet staining based light microscopy; type: functional, cell-based; procedure, shortened: as §3

Serine/threonine-protein kinase MARK1 (Homo sapiens), sequence (Q9P0L2 whole entry, looked up): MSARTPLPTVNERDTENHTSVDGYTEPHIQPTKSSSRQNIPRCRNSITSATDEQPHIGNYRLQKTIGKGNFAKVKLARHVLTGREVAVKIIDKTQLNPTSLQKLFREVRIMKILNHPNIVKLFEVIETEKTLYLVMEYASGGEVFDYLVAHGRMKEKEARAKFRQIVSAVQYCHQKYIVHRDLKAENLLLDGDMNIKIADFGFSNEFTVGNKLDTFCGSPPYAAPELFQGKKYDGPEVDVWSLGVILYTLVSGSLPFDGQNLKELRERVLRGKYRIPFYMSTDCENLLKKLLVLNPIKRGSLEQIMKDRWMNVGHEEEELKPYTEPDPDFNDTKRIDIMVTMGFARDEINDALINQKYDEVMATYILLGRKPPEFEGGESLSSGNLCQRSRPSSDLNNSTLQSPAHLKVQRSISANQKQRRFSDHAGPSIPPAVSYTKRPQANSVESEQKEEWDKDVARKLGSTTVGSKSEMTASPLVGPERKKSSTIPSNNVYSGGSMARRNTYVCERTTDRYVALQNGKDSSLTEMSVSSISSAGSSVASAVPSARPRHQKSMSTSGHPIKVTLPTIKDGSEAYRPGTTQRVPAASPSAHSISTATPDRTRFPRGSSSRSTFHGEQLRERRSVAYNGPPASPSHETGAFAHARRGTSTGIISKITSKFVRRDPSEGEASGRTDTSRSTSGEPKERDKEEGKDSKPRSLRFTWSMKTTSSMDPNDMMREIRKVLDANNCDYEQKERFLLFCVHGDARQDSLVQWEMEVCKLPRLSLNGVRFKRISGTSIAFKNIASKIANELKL
Mitogen-activated protein kinase kinase kinase 3 (Homo sapiens), sequence (Q99759 whole entry): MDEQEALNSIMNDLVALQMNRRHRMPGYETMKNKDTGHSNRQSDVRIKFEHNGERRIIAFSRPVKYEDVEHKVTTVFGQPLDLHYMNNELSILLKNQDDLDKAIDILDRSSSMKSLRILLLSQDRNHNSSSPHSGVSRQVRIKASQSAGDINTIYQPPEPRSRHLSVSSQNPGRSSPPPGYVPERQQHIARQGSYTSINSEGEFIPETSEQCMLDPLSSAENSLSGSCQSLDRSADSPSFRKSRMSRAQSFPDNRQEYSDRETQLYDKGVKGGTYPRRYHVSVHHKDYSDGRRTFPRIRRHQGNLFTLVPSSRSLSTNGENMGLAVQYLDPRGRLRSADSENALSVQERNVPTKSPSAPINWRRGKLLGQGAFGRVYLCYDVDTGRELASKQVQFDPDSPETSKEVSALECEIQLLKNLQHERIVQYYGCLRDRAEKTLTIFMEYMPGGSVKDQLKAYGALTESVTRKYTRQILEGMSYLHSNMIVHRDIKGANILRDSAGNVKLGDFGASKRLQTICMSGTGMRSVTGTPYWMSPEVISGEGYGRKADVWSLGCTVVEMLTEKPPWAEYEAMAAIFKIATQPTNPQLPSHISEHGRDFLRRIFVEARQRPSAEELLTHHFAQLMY
Serine/threonine-protein kinase WNK1 (Homo sapiens), sequence (Q9H4A3 whole entry, looked up, the tested form may be a part): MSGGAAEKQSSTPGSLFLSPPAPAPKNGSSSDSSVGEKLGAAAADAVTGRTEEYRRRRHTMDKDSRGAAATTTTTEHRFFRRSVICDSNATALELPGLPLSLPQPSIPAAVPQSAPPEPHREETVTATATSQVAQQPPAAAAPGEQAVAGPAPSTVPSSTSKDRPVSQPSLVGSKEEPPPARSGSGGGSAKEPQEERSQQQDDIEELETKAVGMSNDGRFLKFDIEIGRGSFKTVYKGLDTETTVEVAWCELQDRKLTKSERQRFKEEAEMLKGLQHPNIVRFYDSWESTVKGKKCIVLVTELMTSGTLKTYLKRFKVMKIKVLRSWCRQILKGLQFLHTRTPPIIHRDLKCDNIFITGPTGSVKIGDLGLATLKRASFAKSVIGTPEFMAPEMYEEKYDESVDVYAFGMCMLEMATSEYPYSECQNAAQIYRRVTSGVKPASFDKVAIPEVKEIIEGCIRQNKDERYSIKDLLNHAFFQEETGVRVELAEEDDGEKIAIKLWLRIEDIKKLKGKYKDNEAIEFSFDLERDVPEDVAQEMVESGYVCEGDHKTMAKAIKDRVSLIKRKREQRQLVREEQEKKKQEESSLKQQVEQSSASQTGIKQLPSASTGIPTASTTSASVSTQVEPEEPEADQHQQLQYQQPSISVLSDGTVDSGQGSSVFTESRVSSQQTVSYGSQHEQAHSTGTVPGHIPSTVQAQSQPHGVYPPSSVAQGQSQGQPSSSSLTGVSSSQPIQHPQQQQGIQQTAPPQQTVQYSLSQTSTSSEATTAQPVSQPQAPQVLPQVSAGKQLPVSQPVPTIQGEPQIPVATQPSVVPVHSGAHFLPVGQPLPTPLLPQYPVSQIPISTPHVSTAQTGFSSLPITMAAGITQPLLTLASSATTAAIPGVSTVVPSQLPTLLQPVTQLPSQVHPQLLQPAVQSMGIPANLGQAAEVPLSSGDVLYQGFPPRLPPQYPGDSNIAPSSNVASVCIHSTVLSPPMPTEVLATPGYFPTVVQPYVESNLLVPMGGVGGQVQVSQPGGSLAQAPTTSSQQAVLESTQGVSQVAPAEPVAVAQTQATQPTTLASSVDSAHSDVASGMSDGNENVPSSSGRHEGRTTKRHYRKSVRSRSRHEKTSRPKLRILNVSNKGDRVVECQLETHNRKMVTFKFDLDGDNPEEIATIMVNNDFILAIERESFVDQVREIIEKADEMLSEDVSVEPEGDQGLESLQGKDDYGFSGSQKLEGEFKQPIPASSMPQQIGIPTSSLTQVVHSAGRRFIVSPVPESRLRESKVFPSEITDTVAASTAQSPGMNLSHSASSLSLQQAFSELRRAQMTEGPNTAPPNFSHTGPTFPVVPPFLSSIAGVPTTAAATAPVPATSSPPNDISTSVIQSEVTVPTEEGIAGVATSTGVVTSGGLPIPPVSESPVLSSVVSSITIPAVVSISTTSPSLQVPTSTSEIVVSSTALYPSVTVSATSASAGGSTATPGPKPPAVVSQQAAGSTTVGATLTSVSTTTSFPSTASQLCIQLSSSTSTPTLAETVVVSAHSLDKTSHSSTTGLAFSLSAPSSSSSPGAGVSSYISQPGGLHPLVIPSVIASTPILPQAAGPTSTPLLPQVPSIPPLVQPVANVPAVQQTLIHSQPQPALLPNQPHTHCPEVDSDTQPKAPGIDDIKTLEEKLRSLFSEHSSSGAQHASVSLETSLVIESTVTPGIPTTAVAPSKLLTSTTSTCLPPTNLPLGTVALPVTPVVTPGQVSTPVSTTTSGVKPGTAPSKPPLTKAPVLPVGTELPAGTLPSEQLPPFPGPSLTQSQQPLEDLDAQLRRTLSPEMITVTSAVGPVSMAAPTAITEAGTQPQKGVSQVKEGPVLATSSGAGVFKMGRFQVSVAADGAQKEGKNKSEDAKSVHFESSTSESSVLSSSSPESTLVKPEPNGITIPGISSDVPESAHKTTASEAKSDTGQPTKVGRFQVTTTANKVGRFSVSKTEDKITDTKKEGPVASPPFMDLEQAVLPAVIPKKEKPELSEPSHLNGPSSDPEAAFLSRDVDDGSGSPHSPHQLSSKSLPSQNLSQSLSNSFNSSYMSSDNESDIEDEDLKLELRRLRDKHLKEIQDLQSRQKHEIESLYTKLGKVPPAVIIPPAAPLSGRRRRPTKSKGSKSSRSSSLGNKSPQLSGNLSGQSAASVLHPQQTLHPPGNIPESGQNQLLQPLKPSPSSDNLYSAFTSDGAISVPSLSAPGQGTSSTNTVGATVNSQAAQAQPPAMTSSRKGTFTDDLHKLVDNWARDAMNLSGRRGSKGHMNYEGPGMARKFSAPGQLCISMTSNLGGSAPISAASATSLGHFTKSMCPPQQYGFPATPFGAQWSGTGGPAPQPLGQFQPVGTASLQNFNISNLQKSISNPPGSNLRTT
Fibroblast growth factor receptor 2 (Homo sapiens), P21802 [N549H], sequence (P21802 whole entry N549H, the tested form may be a part): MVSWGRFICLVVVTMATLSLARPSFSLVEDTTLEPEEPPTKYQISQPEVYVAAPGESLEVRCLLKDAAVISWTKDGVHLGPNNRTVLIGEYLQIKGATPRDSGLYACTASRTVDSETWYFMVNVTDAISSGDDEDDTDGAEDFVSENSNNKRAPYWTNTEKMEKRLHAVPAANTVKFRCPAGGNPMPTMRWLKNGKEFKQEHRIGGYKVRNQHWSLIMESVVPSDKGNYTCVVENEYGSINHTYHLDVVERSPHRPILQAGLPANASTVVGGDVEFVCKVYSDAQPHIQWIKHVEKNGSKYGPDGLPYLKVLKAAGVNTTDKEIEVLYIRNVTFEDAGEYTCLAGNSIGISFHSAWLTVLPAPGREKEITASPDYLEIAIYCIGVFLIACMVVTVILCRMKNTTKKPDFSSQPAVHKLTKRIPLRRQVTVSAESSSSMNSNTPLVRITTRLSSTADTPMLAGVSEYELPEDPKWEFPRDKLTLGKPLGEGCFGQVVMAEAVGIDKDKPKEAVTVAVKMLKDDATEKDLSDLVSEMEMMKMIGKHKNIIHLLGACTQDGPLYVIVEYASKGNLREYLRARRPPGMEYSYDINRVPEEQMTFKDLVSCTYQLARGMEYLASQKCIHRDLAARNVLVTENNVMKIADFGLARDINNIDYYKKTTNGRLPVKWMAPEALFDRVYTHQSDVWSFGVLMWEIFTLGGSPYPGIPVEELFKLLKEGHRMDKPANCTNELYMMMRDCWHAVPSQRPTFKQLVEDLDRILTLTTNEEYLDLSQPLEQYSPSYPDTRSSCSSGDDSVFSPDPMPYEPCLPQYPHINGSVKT
Dual specificity mitogen-activated protein kinase kinase 7 (Homo sapiens), sequence (O14733 whole entry): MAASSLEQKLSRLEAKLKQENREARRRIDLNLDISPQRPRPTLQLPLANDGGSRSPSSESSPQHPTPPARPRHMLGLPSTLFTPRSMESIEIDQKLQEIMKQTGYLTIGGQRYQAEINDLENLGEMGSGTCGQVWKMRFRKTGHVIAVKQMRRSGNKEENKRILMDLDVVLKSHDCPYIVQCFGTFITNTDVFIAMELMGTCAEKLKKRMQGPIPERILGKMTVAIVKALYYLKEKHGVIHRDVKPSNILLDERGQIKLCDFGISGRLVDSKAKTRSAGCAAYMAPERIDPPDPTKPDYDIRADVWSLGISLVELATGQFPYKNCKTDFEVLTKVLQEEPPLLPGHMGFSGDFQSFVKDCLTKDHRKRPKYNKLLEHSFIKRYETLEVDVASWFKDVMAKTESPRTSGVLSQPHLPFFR

In the case of `Cc1ccc(NC(=O)C2(C(=O)Nc3ccc(Nc4ncc(F)c(-c5cc(F)c6nc(C)n(C(C)C)c6c5)n4)cc3)CC2)cc1`, the Activity [1] is reported as “Non-Toxic”, the half-life [2] is reported as 3 h and the inhibition [3] is reported as 46%. It also gave an inhibition [4] of 78%, an inhibition [5] of 89% and an inhibition [6] of 7%. The inhibition [7] was 95%, the inhibition [8] was 74% and the inhibition [9] was 78%. The inhibition [10] was 8%, the inhibition [11] was 13% and the inhibition [12] was 2%. The inhibition [13] was 10%, the inhibition [14] was 1% and the inhibition [15] was 0%. For the same molecule, the IC50 (CDK2/Cyclin A2) was 0.23 µM, the Activity [16] was “Non-Toxic” and the Activity [17] was “Non-Toxic”. For the same molecule, the Activity [18] was “Non-Toxic”.

With `COc1cc2nccc(Oc3ccc(NC(=O)C4(C(=O)Nc5ccc(F)cc5)CC4)cc3)c2cc1OC` [CABOZANTINIB] the Activity (T47D) was “Active”, the Activity (HeLa) was “Active” and the inhibition (MDA-MB-231) was “Active”. For the same molecule, the inhibition (SiHa) was “Active”.
